Source: PubChem BioAssay
CHOP inh: inhibitors of CHOP induction in ER stress response; AID 2732; inhibition, % at 10 µM; CHO-K1 CHOP-promoter luciferase, tunicamycin-induced, 15-18 h; 220,000 compounds, 3.8% hits;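 active means compounds that reduced the stress-induced luciferase reporter signal by more than about 70% of percent inhibition, limit read from the data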;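 further: 0% = tunicamycin plus vehicle and 100% = wells without tunicamycin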
Hep lipid drop: hepatic lipid droplet formation modulation | AML12 mouse hepatocytes, oleate lipid droplets, BODIPY imaging | inhibition, % at 6.5 µM | 240,000 compounds, 0.4% hits | AID 1656;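 active means lipid droplet intensity inhibited by at least 50%, with more than 500 cells counted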
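Material: mouse AML12 hepatocyte cell line, fixed after treatment; Timing: compound with oleate, overnight; Technique: high-content imaging of BODIPY-stained droplets and DAPI nuclei; Probe or stimulus: oleate, 100 µM final; Dosing: compound at 6.5 µM only.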
TMEM16A inh: mouse TMEM16A channel inhibition, primary screen | 310,000 compounds, 1.2% hits | AID 588511 | Q8BHY3 | normalized B-score (activity score, 25-100; higher = stronger inhibition) at 10 µM | HEK293 TMEM16A/YFP iodide influx fluorescence, ionomycin;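 active means ratio plate-corrected score three or more library SD toward inhibition, starting fluorescence score within five deviations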;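 further: score derived from kinetic fluorescence span divided by baseline fluorescence per well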
Target sequence (Q8BHY3 whole entry, looked up): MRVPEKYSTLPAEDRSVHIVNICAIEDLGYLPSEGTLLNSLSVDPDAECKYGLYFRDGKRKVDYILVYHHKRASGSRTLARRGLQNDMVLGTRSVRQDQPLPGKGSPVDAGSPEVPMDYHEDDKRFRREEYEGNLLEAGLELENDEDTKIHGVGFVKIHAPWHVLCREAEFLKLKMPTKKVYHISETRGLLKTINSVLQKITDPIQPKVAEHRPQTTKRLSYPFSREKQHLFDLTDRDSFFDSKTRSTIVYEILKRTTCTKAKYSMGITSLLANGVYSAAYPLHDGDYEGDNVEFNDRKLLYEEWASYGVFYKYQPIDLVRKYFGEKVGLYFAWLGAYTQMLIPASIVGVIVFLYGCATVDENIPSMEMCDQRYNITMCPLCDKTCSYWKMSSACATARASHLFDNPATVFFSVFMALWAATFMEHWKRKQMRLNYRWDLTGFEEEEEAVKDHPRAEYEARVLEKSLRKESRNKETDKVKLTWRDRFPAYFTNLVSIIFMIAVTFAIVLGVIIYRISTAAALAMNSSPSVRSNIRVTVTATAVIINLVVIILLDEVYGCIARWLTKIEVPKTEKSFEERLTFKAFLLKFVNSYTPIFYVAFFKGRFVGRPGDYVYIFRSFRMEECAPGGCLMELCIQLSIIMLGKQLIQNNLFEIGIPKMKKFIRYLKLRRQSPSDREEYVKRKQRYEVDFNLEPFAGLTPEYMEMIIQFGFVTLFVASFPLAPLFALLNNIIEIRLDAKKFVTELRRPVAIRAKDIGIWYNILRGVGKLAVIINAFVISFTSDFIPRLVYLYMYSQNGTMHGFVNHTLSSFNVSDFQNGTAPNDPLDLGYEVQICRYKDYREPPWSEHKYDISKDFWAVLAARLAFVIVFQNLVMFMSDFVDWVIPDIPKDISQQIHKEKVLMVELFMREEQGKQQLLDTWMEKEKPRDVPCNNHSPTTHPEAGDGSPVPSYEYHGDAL
XBP1 UPR activ: activators of adaptive arm of unfolded protein response (XBP1). CHO-XBP1 luciferase reporter, IRE1-XBP1 UPR activation, luminescence; percent of tunicamycin response, DMSO as zero. activation, % at 20 µM. 330,000 compounds, 0.33% hits;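 active means versus positive control, 20 µM dose yields 30% or more activation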;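 further: 100% = tunicamycin at 10 µg/mL and 0% = DMSO only wells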
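Material: CHO-XBP1 cells stably carrying IRE1-XBP1-driven luciferase reporter / Amount: 1000 cells per well / Compound: 20 µM, 1% DMSO / Times: 6 h treatment, 37 °C / Detection: luciferase luminescence / Measure: % activation of reporter signal versus tunicamycin and DMSO controls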
UPR CHOP act: activators of apoptotic arm of unfolded protein response (CHOP) | CHO-CHOP luciferase reporter, UPR activation, luminescence; percent of tunicamycin response over DMSO baseline | activation, % at 10 µM | 330,000 compounds, 0.34% hits;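 active means at 10 µM dose, activation of 40% or more, normalized to positive control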;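 further: 100% = tunicamycin at 10 µg/mL and 0% = DMSO alone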
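measured by = luciferase luminescence | assay system = CHO-CHOP cells, stable luciferase reporter of PERK-eIF2a-CHOP signalling | amount = 500 reporter cells seeded per well | timing = 6 h compound exposure at 37 °C after overnight seeding | controls = positive tunicamycin 10 µg/mL, negative DMSO alone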
ANO1 activ: activators or potentiators of mouse TMEM16A chloride channel; Q8BHY3; B-score at 10 µM; HEK293 TMEM16A/YFP-H148Q/I152L, iodide quench fluorescence; hits give low values; 340,000 compounds, 0.3% hits;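 active means fluorescence-ratio B-score plate-corrected deviation score at least 3 library SD below zero, with starting fluorescence score within 5 deviations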;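 further: channel opened by trigger with iodide after compound preincubation; score built on the fluorescence ratio of max minus min over baseline; more negative score means more quench and so TMEM16A activation or potentiation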
UPR XBP1 confirm: confirmation of adaptive unfolded protein response (XBP1) activators | shares compounds with XBP1 UPR activ | CHO-XBP1 IRE1-XBP1 luciferase reporter, luminescence | activation, % at 20 µM | 1,000 compounds, 63% hits;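 active means reporter signal at least 30% of the positive control's activation in two or more of four replicate wells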;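 further: plate controls were DMSO negative control for no effect and tunicamycin 10 µg/mL positive control for full effect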
* = called active by the depositor. A selection: hits, their analogues and other compounds. The true share with any hit is near 4.2%.

What do the screens show for `COc1ccc(-c2cc(-c3cc(C)ccc3O)[nH]n2)cc1`?
CHOP inh: -28; Hep lipid drop: -8; TMEM16A inh: inactive; XBP1 UPR activ: 4; UPR CHOP act: 7; ANO1 activ: inactive

What do the screens show for `CC1C/C(=N/Nc2nc3ccccc3[nH]2)CC(C)(C)C1` (stereo not given)?
CHOP inh: -32; Hep lipid drop: 16; TMEM16A inh: inactive; XBP1 UPR activ: 34*; UPR CHOP act: 3; ANO1 activ: inactive; UPR XBP1 confirm: 31*

What do the screens show for `Nc1nc(Nc2ccccc2)nc(NC2CCCCC2)c1[N+](=O)[O-]`?
Hep lipid drop: 24; TMEM16A inh: inactive; XBP1 UPR activ: 43*; UPR CHOP act: 3; ANO1 activ: inactive; UPR XBP1 confirm: 35*

What do the screens show for `O=C(CSc1ccc2nnc(-c3ccc(Cl)cc3)n2n1)N1CCc2ccccc21`?
CHOP inh: 79*; Hep lipid drop: -24; TMEM16A inh: inactive; XBP1 UPR activ: 30*; UPR CHOP act: 29; ANO1 activ: inactive; UPR XBP1 confirm: -2

How did COc1ccc2nc(NC(=O)c3cccc(-c4cc5ccccc5oc4=O)c3)sc2c1 do in these assays?
CHOP inh: 105*; Hep lipid drop: 15; TMEM16A inh: inactive; XBP1 UPR activ: 78*; UPR CHOP act: 25; ANO1 activ: inactive; UPR XBP1 confirm: 55*

What do the screens show for `Cc1ccc(C)c(N2CCN(C(=O)c3cc(S(=O)(=O)N4CCOCC4)ccc3F)CC2)c1`?
CHOP inh: 39; Hep lipid drop: 2; TMEM16A inh: inactive; XBP1 UPR activ: 33*; UPR CHOP act: 0; ANO1 activ: inactive; UPR XBP1 confirm: 0

What do the screens show for `Oc1ccc(-c2nc3ccc4ccccc4c3c3c2CCC3)cc1O`?
CHOP inh: 34; Hep lipid drop: 1; TMEM16A inh: inactive; XBP1 UPR activ: 31*; UPR CHOP act: 33; ANO1 activ: inactive; UPR XBP1 confirm: 51*

What do the screens show for `Cc1ccc(-c2csc(NC(=O)CSc3nc(C)cc(=O)[nH]3)n2)cc1`?
CHOP inh: 63; Hep lipid drop: -35; TMEM16A inh: inactive; XBP1 UPR activ: 5; UPR CHOP act: 3

How did CC1=CC(C)(C)n2c(O)c(N=NC(N)=S)c3cc(C)cc1c32 do in these assays?
CHOP inh: 35; Hep lipid drop: -6; TMEM16A inh: inactive; XBP1 UPR activ: 31*; UPR CHOP act: 22; ANO1 activ: inactive; UPR XBP1 confirm: 3

How did COc1ccc2[nH]cc(CCNS(=O)(=O)c3ccccc3)c2c1 do in these assays?
CHOP inh: 9; Hep lipid drop: 3; TMEM16A inh: inactive; XBP1 UPR activ: 0; UPR CHOP act: 0; ANO1 activ: inactive

How did O=[N+]([O-])c1cccc(S(=O)(=O)N2CCCCC2c2cccnc2)c1 (stereo not given) do in these assays?
TMEM16A inh: inactive; XBP1 UPR activ: -1; UPR CHOP act: -1; ANO1 activ: inactive

What do the screens show for `CCCn1c(SCC(=O)Nc2cc(Cl)ccc2OC)nc(O)cc1=O`?
XBP1 UPR activ: 1; UPR CHOP act: -1; ANO1 activ: inactive

What do the screens show for `C/C(=N\NC(=O)C(c1ccccc1)c1ccccc1)c1ccc(O)cc1`?
Hep lipid drop: -17; TMEM16A inh: inactive; XBP1 UPR activ: -2; UPR CHOP act: -2; ANO1 activ: inactive

What do the screens show for `Clc1ccc(-c2ccc(-c3nn4c(-c5ccco5)nnc4s3)o2)cc1`?
TMEM16A inh: inactive; XBP1 UPR activ: 91*; UPR CHOP act: 3; ANO1 activ: inactive; UPR XBP1 confirm: 8

What do the screens show for `CCOc1cc(/C=N/Nc2nc(C)cc(=O)[nH]2)ccc1O`?
Hep lipid drop: -22; TMEM16A inh: inactive; XBP1 UPR activ: -2; UPR CHOP act: 0; ANO1 activ: inactive

How did COc1ccc(/C=C(\NC(=O)c2ccc([N+](=O)[O-])cc2)C(=O)NCCCN2CCOCC2)cc1 do in these assays?
Hep lipid drop: -12; TMEM16A inh: inactive; XBP1 UPR activ: 4; UPR CHOP act: 1; ANO1 activ: inactive

What do the screens show for `COc1ccccc1-c1sc2cc3c(cc2c1-c1ccc(OCCN2CCCCC2)cc1)OCO3`?
XBP1 UPR activ: 35*; UPR CHOP act: 6; ANO1 activ: inactive; UPR XBP1 confirm: 36*

How did O=C(NCCc1ccccc1)c1cccc(N2CCCC2=O)c1 do in these assays?
Hep lipid drop: -1; TMEM16A inh: inactive; XBP1 UPR activ: -12; UPR CHOP act: -7; ANO1 activ: inactive

What do the screens show for `O=C(CN1C(=O)/C(=C/c2ccc(Cl)cc2)SC1=S)NC1C=CS(=O)(=O)C1` (stereo not given)?
Hep lipid drop: 2; TMEM16A inh: inactive; XBP1 UPR activ: 44*; UPR CHOP act: 2; ANO1 activ: inactive; UPR XBP1 confirm: 3

What do the screens show for `C=CCOc1ccc(CNCC2CCCO2)cc1` (stereo not given)?
Hep lipid drop: 6; TMEM16A inh: inactive; XBP1 UPR activ: 0; UPR CHOP act: -1; ANO1 activ: inactive

Results for COC(=O)c1ccc(CS(=O)(=O)c2ccc(F)cc2)o1 ?
Hep lipid drop: 20; TMEM16A inh: inactive; XBP1 UPR activ: 0; UPR CHOP act: -1; ANO1 activ: inactive

What do the screens show for `CCCCC1CCC(C(=O)N(CC(C)C)c2c(N)n(CCCC)c(=O)[nH]c2=O)CC1` (stereo not given)?
TMEM16A inh: inactive; XBP1 UPR activ: 39*; UPR CHOP act: 32; ANO1 activ: inactive; UPR XBP1 confirm: 38*

Results for CNC(=O)COc1ccc(S(=O)(=O)N2CCCC2)cc1 ?
Hep lipid drop: 1; TMEM16A inh: inactive; XBP1 UPR activ: -2; UPR CHOP act: -2; ANO1 activ: inactive

What do the screens show for `Cc1ccc2nc(N(CCCN(C)C)C(=O)c3ccc(S(=O)(=O)N4CCc5ccccc5C4)cc3)sc2c1`?
Hep lipid drop: 2; TMEM16A inh: inactive; XBP1 UPR activ: 93*; UPR CHOP act: 36; ANO1 activ: -5.3*; UPR XBP1 confirm: 49*

How did CC(C)CCOc1ccc(-c2c(=O)n(OCc3ccc([N+](=O)[O-])cc3)c3ccccc3[n+]2[O-])cc1 do in these assays?
CHOP inh: 1; TMEM16A inh: inactive; XBP1 UPR activ: 41*; UPR CHOP act: 16; ANO1 activ: inactive; UPR XBP1 confirm: 6

Results for COc1ccc2oc(=N)c(C(=O)Nc3ccc(Cl)cc3)cc2c1 ?
Hep lipid drop: 3; TMEM16A inh: inactive; XBP1 UPR activ: 3; UPR CHOP act: 9; ANO1 activ: inactive
